Shown are actives, neighbours in structure and some others; about 4.7% of the full set was active somewhere.
Mdm2-MdmX inh – disrupts the human Mdm2-MdmX interaction. 3% of 330,000 active. O15151+Q00987. SaOS-2 split-luciferase Mdm2/MdmX complementation, luminescence. inhibition, % at 8 µM;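 active = inhibition of at least 50% at 8 µM in the primary screen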
Target sequence (O15151 whole entry, looked up): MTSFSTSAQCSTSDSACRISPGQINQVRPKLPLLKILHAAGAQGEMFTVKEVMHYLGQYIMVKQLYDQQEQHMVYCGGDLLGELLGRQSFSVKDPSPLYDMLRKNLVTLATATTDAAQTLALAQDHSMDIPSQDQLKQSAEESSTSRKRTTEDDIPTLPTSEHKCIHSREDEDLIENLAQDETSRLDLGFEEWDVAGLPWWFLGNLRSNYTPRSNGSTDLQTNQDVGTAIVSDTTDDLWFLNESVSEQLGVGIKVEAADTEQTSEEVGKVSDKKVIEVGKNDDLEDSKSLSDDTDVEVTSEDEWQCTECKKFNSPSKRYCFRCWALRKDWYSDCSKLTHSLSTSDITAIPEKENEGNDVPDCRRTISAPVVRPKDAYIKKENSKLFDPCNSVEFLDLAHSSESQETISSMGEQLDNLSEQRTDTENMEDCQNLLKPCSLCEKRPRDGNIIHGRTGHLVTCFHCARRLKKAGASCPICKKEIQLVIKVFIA
Target sequence (Q00987 whole entry, looked up): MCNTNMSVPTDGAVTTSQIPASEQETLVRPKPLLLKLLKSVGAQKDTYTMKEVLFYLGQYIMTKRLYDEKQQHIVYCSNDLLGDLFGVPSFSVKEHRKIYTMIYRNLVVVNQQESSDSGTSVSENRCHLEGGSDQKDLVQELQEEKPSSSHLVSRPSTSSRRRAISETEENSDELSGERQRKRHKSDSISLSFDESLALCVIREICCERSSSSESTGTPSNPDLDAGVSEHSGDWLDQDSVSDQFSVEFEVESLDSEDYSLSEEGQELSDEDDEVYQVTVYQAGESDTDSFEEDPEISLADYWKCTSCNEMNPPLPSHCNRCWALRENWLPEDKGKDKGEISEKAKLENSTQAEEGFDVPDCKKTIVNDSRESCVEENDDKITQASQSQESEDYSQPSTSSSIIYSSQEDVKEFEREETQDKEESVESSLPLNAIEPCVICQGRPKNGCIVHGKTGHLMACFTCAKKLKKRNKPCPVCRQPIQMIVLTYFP
aSyn 5UTR inh – 5' untranslated region of α-synuclein, MLPCN primary screen; alpha-synuclein 5'UTR reporter, inhibitor activity; inhibition, % (tested at 7.5 µM); 0.82% of 300,000 active; AID 1813; in the data active = inhibition above about 60%;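 also: H4 neuroglioblastoma cells stably carrying SNCA 5'UTR luciferase fusion; 0% = DMSO wells and 100% = positive control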
IMP-1 inh – blocks Pseudomonas aeruginosa IMP-1 metallo-beta-lactamase | 0.45% of 290,000 active | inhibition, % at 5.6 µM | purified IMP-1, nitrocefin hydrolysis, epi-absorbance fluorescence;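 active = inhibition above the mean plus 3 SD of all compounds in the same screening run, cut at about 4.5% in these data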;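 also: 0% = IMP-1 with DMSO and 100% = DMSO wells lacking enzyme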
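System: purified IMP-1 / Input: IMP-1 dispensed at 0.2 nM / Medium: 50 mM HEPES pH 7.1, 50 µM ZnSO4, 0.05% Brij 35 / Timing: 15 min enzyme–compound preincubation, then 25 min nitrocefin reaction, 25 °C / Technique: plate fluorescence quenching by hydrolysis product, ex 480/em 530 nm / Repeats: singlicate testing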
VIM-2 inh – inhibitors of Pseudomonas aeruginosa VIM-2 metallo-beta-lactamase; purified VIM-2, nitrocefin hydrolysis, epi-absorbance fluorescence; inhibition, % at 5.6 µM; 0.89% of 290,000 active; AID 1527;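 active = inhibition above the mean of all tested compounds plus 3 SD, cutoff set per screening run, cut at about 7.5% in these data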;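 also: red hydrolysis product quenches plate fluorescence so inhibitors raise well fluorescence; 0% = enzyme with DMSO and 100% = DMSO without enzyme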
697 NFkB inh – inhibitors of the PMA/ionomycin-induced NF-kB reporter in 697 B cells | 697 B-cell NF-kB luciferase reporter, 16 h | inhibition, % at 4 µM | 0.33% of 330,000 active | AID 435022; in the data active = inhibition above about 35%
Jurkat NFkB inh – lowers PMA/ionomycin-induced NF-kB signal in Jurkat cells; PMA/ionomycin-induced NF-kB luciferase reporter, luminescence; inhibition, % at 4 µM; 0.53% of 330,000 active; in the data active = inhibition above about 50%
Mdm2 MdmX conf – confirmation of human Mdm2/MdmX interaction inhibitors. inhibition, % at 8 µM. 55% of 10,000 active. AID 489028. shares compounds with Mdm2-MdmX inh. Mdm2-MdmX binding, luminescent assay; in the data active = inhibition above about 40%
Full FLuc ctr – full-length luciferase inhibition in Mdm2/MdmX counter-screen; AID 504607; inhibition, % at 8 µM; shares compounds with Mdm2-MdmX inh; 77% of 6,200 active; SaOS-2 full-length luciferase counterscreen, luminescence;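 active = mean inhibition at 8 µM reaching about 37%, which flags the compound as non-specific, limit read from the data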;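 also: p53-null SaOS-2 cells with luciferase driven by a doxycycline-inducible promoter; compound on cells about two nights before reading with doxycycline added after day one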
Numbers without * were called inactive; . = no result shown.

SMILES	Mdm2-MdmX inh	aSyn 5UTR inh	IMP-1 inh	VIM-2 inh	697 NFkB inh	Jurkat NFkB inh	Mdm2 MdmX conf	Full FLuc ctr
N#Cc1cc2c(nc1SCC(=O)Nc1cc(Cl)ccc1Cl)C1CCN2CC1	84*	-140	-5	-3	-7	-36	99*	21
S=C=Nc1cccc(C2(N3CCCCC3)CCCCC2)c1	69*	.	.	.	16	1	23	.
CC(=O)Nc1ccccc1C(=O)OCc1ccccc1F	-16	-60	0	-1	-15	-19	.	.
CCCCCCCSc1cc(OC)c(CCNC)cc1OC	53*	121*	-1	-3	-17	28	26	.
CC/C(=N\Nc1ccccc1)c1c(O)n(-c2ccccc2)c(=O)[nH]c1=O	-5	.	-3	-2	-6	8	.	.
COc1cc(C=C2C(=O)NC(=O)NC2=O)ccc1OCc1ccc([N+](=O)[O-])cc1	.	.	-2	-1	.	.	.	.
COc1ccc(-n2c(/C=C/c3ccc(O)cc3)nc3ccccc3c2=O)cc1	50*	-11	-2	1	4	2	24	.
CN1C(=O)/C(=C/c2cccn2-c2ccc3ccccc3c2)C(=O)NC1=S	100*	-19	-5	-4	-22	0	24	.
Cc1cccc(-n2c(/C=C/c3ccccn3)nc3ccccc3c2=O)c1	12	4	-1	0	12	-1	.	.
Cc1c(C(=O)c2cccc3ccccc23)c2cccc3c2n1[C@H](CN1CCOCC1)CO3	91*	-18	.	.	10	-11	57*	93*
O=C(CCCN1CCC2(CC1)C(=O)NCN2c1ccccc1)c1ccc(F)cc1	63*	1	-2	-1	24	9	16	.
C/C(=N\NP(=S)(c1ccccc1)c1ccccc1)c1ccc(O)cc1O	-10	-14	-4	-3	4	-7	.	.
O=[N+]([O-])c1cc(F)c(N2CCCCCC2)cc1N1CCNCC1	52*	0	-4	1	29	3	27	.
CSc1ccccc1C(=O)C1CCCN(Cc2ccn[nH]2)C1 (configuration not stated)	-21	9	-5	-4	13	10	.	.
O=c1[nH]cc(COCC(F)(F)C(F)(F)C(F)(F)F)c(=O)[nH]1	-15	1	0	0	3	4	.	.
COC(=O)C1=C(c2ccc(F)cc2OCc2ccccc2)C[C@@H]2CC[C@H]1N2C(=O)NCc1ccc(Br)cc1	45	.	.	.	4	20	.	.
CCCCn1c(=O)c(C(=O)Nc2cnccn2)c(O)c2ccccc21	57*	31	-2	-4	-14	-22	29	89*
Clc1ccc(C[n+]2c(-c3ccccc3)cc(-c3ccccc3)cc2-c2ccccc2)cc1	90*	59	.	.	6	41	84*	19
O=C(c1cccn2c(=O)c3cc(Br)ccc3nc12)N1CCC2(CC1)OCCO2	10	-8	-4	-4	3	-5	.	.
Cc1cc(C)cc(N2C(=O)NC(=O)/C(=C\c3cccn3-c3ccc(Cl)cc3)C2=O)c1	69*	-24	-2	-1	24	13	56*	79*
C#CCN(C)C(C)Cc1ccccc1 (configuration not stated)	1	-9	-4	-4	-3	-7	.	.
Nc1c(C(=O)NCc2ccco2)c2nc3ccccc3nc2n1CCN1CCOCC1	5	-46	-5	0	-12	5	.	.
COc1cc2c(cc1C=O)OCO2	21	2	1	-2	-1	4	.	.
C1=NCCc2c1[nH]c1ccccc21	52*	1	.	.	3	8	-54	.
N#CC1=C(N)Oc2c(c(=O)sc3ccccc23)C1c1cccnc1 (configuration not stated)	52*	5	-2	0	-33	9	60*	56*
SMILES	Mdm2-MdmX inh	aSyn 5UTR inh	IMP-1 inh	VIM-2 inh	697 NFkB inh	Jurkat NFkB inh	Mdm2 MdmX conf	Full FLuc ctr
CN[C@@H]1C[C@@H](c2ccc(Cl)c(Cl)c2)c2ccccc21	82*	26	-1	-3	15	20	36	.
COc1ccc(Cc2c(O)[nH]c(=O)[nH]c2=O)c(OC)c1	-4	14	-2	-4	13	1	.	.
CCN(CC)C(=O)c1ccc(NC(=O)c2cn(-c3ccccc3)nc2-c2ccc(OC)cc2)cc1	49	-49	-4	-3	9	-4	.	.
CCOC(=O)c1c(C)n(Cc2ccccc2)c2ccc(OCC(O)CNC(C)(C)C)cc12 (configuration not stated)	51*	5	-5	0	16	22	26	.
O=C(CN1CCOCC1)c1cccc2ccccc12	18	8	-4	-2	-4	1	.	.
O=c1c2ccccc2nc(Cc2cccc([N+](=O)[O-])c2)n1-c1ccc(O)cc1	-20	17	-2	0	6	-3	.	.
CN1C2CCC1C(C(=O)O)C(O)C2 (configuration not stated)	9	.	.	.	-2	-9	.	.
O=C(Nc1ccc(Cl)cc1C(=O)c1ccccc1Cl)c1ccco1	17	26	-2	-6	-9	6	.	.
Fc1ccc(C[n+]2c(-c3ccccc3)cc(-c3ccccc3)cc2-c2ccccc2)cc1	89*	50	.	.	-29	12	69*	38*
CC[n+]1c(/C=C/N(C)c2ccccc2)sc2ccc(Cl)cc21	52*	-12	-2	1	-16	24	31	.
Oc1ccc(-[n+]2c(-c3ccccc3)cc(-c3ccccc3)cc2-c2ccccc2)cc1	98*	3	.	.	-39	18	71*	59*
COc1ccc(-n2c(C)nc3ccccc3c2=O)c([N+](=O)[O-])c1	-1	15	-5	-1	12	-3	.	.
CCCCCCn1c(N)c(C(=O)NCCN2CCOCC2)c2nc3ccccc3nc21	58*	15	-5	-4	7	6	32	.
Cc1nccc2c1[nH]c1ccc(Br)cc12	37	17	.	.	0	0	.	.
Cc1ccc(CC(=O)N2CCN(C)CC2)cc1	10	2	-3	-1	5	-12	.	.

From PubChem
